eIF4E 4G PPI: inhibitors of eIF4E and eIF4G interaction in translation initiation | P63073+Q04637 | TR-FRET eIF4E-eIF4GI(517-606) binding, 2 h | inhibition, % at 21.7 µM | actives 0.37% (n = 220,000) | AID 782;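 active = inhibition above about 30%, limit read from the data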
MLLE-PAM2 inh: blocks PAM2 peptide binding to the PABP1 MLLE domain; GST-MLLE / FITC-PAM2 fluorescence polarization; inhibition, % at 20 µM; actives 0.36% (n = 360,000); AID 588489; in the data active = inhibition above about 35%, passing the limit was not always enough
Target sequence (P11940 whole entry, looked up, the tested form may be a part): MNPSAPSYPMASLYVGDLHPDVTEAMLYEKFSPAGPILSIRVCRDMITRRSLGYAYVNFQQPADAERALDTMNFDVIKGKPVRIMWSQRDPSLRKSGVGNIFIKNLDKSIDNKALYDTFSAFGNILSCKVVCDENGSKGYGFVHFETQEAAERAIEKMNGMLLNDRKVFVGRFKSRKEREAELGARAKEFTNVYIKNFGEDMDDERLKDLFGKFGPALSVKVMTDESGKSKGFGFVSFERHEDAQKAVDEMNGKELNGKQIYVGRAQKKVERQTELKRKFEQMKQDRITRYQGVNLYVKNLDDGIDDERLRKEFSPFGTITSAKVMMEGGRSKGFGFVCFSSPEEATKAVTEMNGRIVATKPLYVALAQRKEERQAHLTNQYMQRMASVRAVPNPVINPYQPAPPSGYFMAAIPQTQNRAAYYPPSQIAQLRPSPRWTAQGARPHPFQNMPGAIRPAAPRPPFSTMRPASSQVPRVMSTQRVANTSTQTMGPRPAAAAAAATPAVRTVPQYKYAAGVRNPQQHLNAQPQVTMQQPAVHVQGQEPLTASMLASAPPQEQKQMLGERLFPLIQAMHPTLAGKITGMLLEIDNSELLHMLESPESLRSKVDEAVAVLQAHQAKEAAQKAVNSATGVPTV
eIF4H FP inh: inhibitors of RNA binding by human eIF4H. inhibition, % at 35 µM. eIF4H fluorescence polarization binding assay. actives 0.94% (n = 290,000);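 note: calls also rest on retests at 20 µM and on dose response follow-up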
core dimer inh: HCV core protein dimerization inhibition; TR-FRET GST/Flag-core106 dimerization, 1536-well; inhibition, % at 5 µM; actives 0.33% (n = 300,000); AID 1899;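 active = inhibition above the mean of all tested compounds plus 3 SD, set per screening campaign, cut at about 45% in these data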
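Test system: GST/Flag-tagged HCV core106 proteins; Medium: KF-containing HEPES buffer, pH 7.45, DTT, CHAPS, BSA; Times: compound-protein-antibody incubation 4 h at 22.5 °C; Detection: TR-FRET 671 and 617 nm emission; Benchmarks: wells lacking GST-core106 and wells with excess unlabelled core106.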
PABP FP inh: PABP-poly(A) binding inhibition | AID 2014 | actives 1% (n = 290,000) | calls only at 35 µM | PABP-poly(A) RNA binding, fluorescence polarization;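 note: calls also rest on retests at 20 µM and on dose response follow-up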
SUMO HTRF inh: inhibitors of human SUMOylation (UBC9); AID 2006; inhibition, % at 35 µM; P63279; actives 0.36% (n = 290,000); HTRF SUMOylation assay, SAE1/SAE2 + UBC9, in vitro; in the data active = inhibition above about 50%, passing the limit was not always enough; inconclusive = no clear call, values can overlap the other calls
Each line names hits and unclear results; the compound was inactive in the other large screens. This is a sample that favours compounds with a hit; in the whole collection about 1.8% have one here. Unless noted, the rule behind the calls is not given here.

CCc1nc2c(OCc3ccc(F)cc3)cccn2c1N(C)C(=O)COc1ccccc1	none (no result: eIF4E 4G PPI, eIF4H FP inh, core dimer inh, PABP FP inh, SUMO HTRF inh)
COc1c2c(c3c(c1OC)c(=O)c1ccccc1n3C)OCO2	MLLE-PAM2 inh 55 (no result: eIF4E 4G PPI, eIF4H FP inh, core dimer inh, PABP FP inh, SUMO HTRF inh)
CC(C)NC(=O)c1cc(-c2ccco2)nn1-c1ccc(Cl)cc1	none (no result: eIF4E 4G PPI)
CCOc1ccc(S(=O)(=O)NCC2(N3CCCCC3)CCCCC2)cc1	none (no result: eIF4E 4G PPI, eIF4H FP inh, core dimer inh, PABP FP inh, SUMO HTRF inh)
CC1CCCN(C(=O)CN(C)S(=O)(=O)c2ccc3c(c2)c(=O)n(C)c(=O)n3C)C1 (stereo not drawn)	none (no result: eIF4E 4G PPI)
S=C1NC2=C(CCC/C2=C\c2ccccc2)C(c2ccccc2)N1 (stereo not drawn)	none
O=C(NC(=S)NC1CCSC1=O)c1ccccc1 (stereo not drawn)	none
CCc1noc(C)c1C(=O)NCCc1ccc(Cl)cc1	none (no result: eIF4E 4G PPI, eIF4H FP inh, PABP FP inh, SUMO HTRF inh)
CC(C)Oc1ccc(C(=O)NC2=NCCS2)cc1	MLLE-PAM2 inh 40
O=c1[nH]c2cc(S(=O)(=O)CCO)ccc2o1	none
Oc1c(Br)cc(/C=N/n2c(-c3ccccc3)n[nH]c2=S)c(Br)c1O	eIF4H FP inh 85, PABP FP inh active, SUMO HTRF inh 55 (no result: eIF4E 4G PPI, MLLE-PAM2 inh)
Cc1ccc(S(=O)(=O)/C(C#N)=C/c2c(N3CC(C)OC(C)C3)nc3c(C)cccn3c2=O)cc1 (stereo not drawn)	eIF4H FP inh 46, PABP FP inh active
C#CCSc1nc(-c2ccccc2)cc(C(F)(F)F)c1C#N	none
CCOc1ccc(S(=O)(=O)NCCC(=O)NCC2(N3CCCCC3)CCCCC2)cc1	eIF4H FP inh 94, PABP FP inh active (no result: eIF4E 4G PPI)
CC(NC(=O)Cn1cnc2c1c(=O)n(C)c(=O)n2C)c1ccccc1 (stereo not drawn)	PABP FP inh active
COc1ccc(C)cc1-n1nnnc1SCC(=O)NC(=O)NCc1ccco1	eIF4H FP inh 71.6
COc1cc(OC)cc(C(=O)Nc2nnc(NC(=S)Nc3ccccc3)s2)c1	none
Cc1cc(C)c2c(n1)SCC(=O)N2CC(=O)Nc1ccccc1Cl	none (no result: eIF4E 4G PPI)
O=C(NC(=S)Nc1ccccc1Cl)c1cncc(Br)c1	MLLE-PAM2 inh 43 (no result: eIF4E 4G PPI)
Cc1ccc(C)c(NC(=S)NNC(=O)c2csc(C)c2C)c1	none
S=c1[nH]nc(-c2ccco2)n1/N=C/c1ccc(Cl)cc1	eIF4E 4G PPI 33
Cc1ccc(-c2nc3s/c(=C\c4ccco4)c(=O)n3n2)cc1	eIF4H FP inh 82, PABP FP inh active
COc1cccc(-c2cc(NC=O)c3ncc(-c4ccc(C(C)=O)cc4)n3c2)c1	none (no result: eIF4E 4G PPI, eIF4H FP inh, core dimer inh, PABP FP inh, SUMO HTRF inh)
CSc1ccccc1NC(=O)CN(C)CC(=O)NCC(=O)Nc1ccc(F)cc1	none (no result: eIF4E 4G PPI, eIF4H FP inh, PABP FP inh, SUMO HTRF inh)
CC(C(=O)NC1CCCCC1)N1C(=O)C2C3C=CC(C3)C2C1=O (stereo not drawn)	none (no result: eIF4E 4G PPI)
COc1ccccc1NS(=O)(=O)c1ccc(N/N=C/C=C/c2ccccc2[N+](=O)[O-])c([N+](=O)[O-])c1	none
Cc1oc2ccc(NS(=O)(=O)c3ccc(C(C)(C)C)cc3)cc2c1C(=O)Nc1ccccc1	core dimer inh 54
O=C(CNc1ccc2ccccc2c1)N/N=C/c1ccc(C(=O)O)cc1	none
CCNC(=S)/N=C(/Nc1ccccc1)Nc1nc(C)cc(C)n1	none
Nc1c(NCc2ccccc2F)c(=O)[nH]c(=O)n1Cc1ccccc1	eIF4H FP inh 51, PABP FP inh active
COc1ccc(CN2CCN(C(=O)CC(C)C)CC2)c(OC)c1OC	eIF4E 4G PPI 77
CN(Cc1ccon1)C(=O)CC1C(=O)NCCN1Cc1ccc(Cl)c(F)c1 (stereo not drawn)	none (no result: eIF4E 4G PPI)
O=[N+]([O-])c1ccccc1/C=C/C=N/n1c(-c2ccc(Cl)cc2)n[nH]c1=S	core dimer inh 83
Cc1nc2ncccn2c1-c1csc(Nc2ccccc2)n1	none
COc1ccccc1N(CC(=O)N/N=C(\C)c1ccc(F)cc1)S(=O)(=O)c1ccccc1	none (no result: eIF4E 4G PPI, eIF4H FP inh, core dimer inh, PABP FP inh, SUMO HTRF inh)
CCNC(=O)c1ccc(CSc2ccc(Cl)cc2)cc1	eIF4E 4G PPI 36
Cc1cc(-c2ccc(C(C)C)c(S(=O)(=O)N3CCN(c4ccccn4)CC3)c2)on1	none (no result: eIF4E 4G PPI)
O=c1oc2ccccc2cc1-c1nc2ccccc2o1	SUMO HTRF inh inconclusive
CC(C)(C)c1ccc(C(=O)NCc2nnc(SCC(=O)NCc3ccco3)o2)cc1	eIF4H FP inh 52.5 (no result: eIF4E 4G PPI)
COc1ccc(NC(=O)C2CC(=O)N/C(=N/NC(=O)c3ccc(Cl)cc3)S2)cc1 (stereo not drawn)	none
COc1cc(/C=C(\C#N)C(=O)NCC2CCCO2)ccc1O (stereo not drawn)	eIF4H FP inh active, PABP FP inh active
O=[N+]([O-])c1c(Nc2ccc(O)cc2)cc(Cl)c2nonc12	MLLE-PAM2 inh 39.2 (no result: eIF4E 4G PPI)
CC(=O)c1c(C)[nH]c(C(=O)NNC(=O)c2ccc(Br)cc2)c1C	none (no result: eIF4E 4G PPI, eIF4H FP inh, core dimer inh, PABP FP inh, SUMO HTRF inh)
O=c1c2ccccc2nc(/C=C/c2cccnc2)n1CCc1ccccc1	none

Screening results (PubChem)
